Screens: PubChem, several laboratories
NALP1 yeast inh = blocks the NALP1 inflammasome reconstituted in yeast; S. cerevisiae NALP1/ASC/caspase-1 growth, X-gal OD620, 72 h; inhibition, % at 10 µM; 280,000 tested, 0.61% active; in the data active = inhibition mostly above about 24%, no sharp cut-off; inactive = mostly below about 32%
Pemphigus Ab inh = inhibitors of pemphigus antibody binding to human desmoglein-3; DSG3-coupled beads, scFv-anti-DSG3-GFP binding, flow cytometry; hits give low values; binding (percent of control), % at 10 µM; 310,000 tested, 0.48% active; P32926;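 active = binding more than 3 SD below its plate's average and above zero; inconclusive = below that plate limit but binding exactly zero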;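 also: hits lower antibody fragment binding to DSG3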
Target sequence (P32926 whole entry, looked up, the tested form may be a part): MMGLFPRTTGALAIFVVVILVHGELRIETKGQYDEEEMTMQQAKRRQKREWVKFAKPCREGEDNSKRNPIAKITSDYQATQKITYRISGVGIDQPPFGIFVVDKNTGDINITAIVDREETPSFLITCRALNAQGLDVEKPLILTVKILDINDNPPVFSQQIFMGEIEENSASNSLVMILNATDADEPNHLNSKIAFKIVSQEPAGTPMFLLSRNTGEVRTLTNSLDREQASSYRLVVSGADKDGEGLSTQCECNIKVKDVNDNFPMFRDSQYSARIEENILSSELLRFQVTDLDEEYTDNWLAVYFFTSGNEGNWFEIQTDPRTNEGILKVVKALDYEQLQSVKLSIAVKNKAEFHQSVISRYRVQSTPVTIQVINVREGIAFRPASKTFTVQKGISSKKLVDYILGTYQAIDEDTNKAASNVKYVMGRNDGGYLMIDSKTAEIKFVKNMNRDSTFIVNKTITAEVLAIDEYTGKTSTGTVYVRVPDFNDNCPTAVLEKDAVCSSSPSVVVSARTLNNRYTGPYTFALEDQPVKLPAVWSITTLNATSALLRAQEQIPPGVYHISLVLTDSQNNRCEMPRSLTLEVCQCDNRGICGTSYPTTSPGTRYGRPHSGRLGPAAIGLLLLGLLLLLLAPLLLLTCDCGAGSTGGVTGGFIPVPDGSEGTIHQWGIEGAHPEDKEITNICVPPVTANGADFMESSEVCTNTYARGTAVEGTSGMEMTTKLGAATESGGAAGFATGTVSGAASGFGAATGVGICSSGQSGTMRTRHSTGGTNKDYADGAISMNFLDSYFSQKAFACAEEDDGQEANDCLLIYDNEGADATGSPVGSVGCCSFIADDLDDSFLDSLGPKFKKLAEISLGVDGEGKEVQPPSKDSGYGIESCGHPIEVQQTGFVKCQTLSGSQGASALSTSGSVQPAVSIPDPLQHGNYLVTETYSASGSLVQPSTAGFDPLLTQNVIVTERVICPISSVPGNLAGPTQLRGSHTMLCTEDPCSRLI
NLRP3 yeast inh = NALP3 inhibition in yeast; 330,000 tested, 0.39% active; Yeast reconstituted NLRP3/ASC/caspase-1, beta-gal luminescence, 24 h; inhibition, % at 10 µM;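 active = inhibition of 50% or more; inactive = inhibition below 50%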;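 also: plate controls were induced DMSO wells for no effect and uninduced yeast grown without galactose for full effect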
ALR inh = blocks human ALR sulfhydryl oxidase activity. 290,000 tested, 3.8% active. AID 485317. inhibition, % (no concentration beside the values). purified ALR, DTT oxidation, H2O2 HRP-luminol luminescence;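 active = mean replicate inhibition above about 79%, with every replicate also reaching it, limit read from the data; inconclusive = only one of the two criteria met; inactive = mean below limit and not every replicate reaching it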
PolyA inh = inhibitors of polyadenylation in S. cerevisiae. S. cerevisiae SKY197-pL101 polyadenylation reporter, beta-gal luminescence; efflux-impaired pdr1/pdr3 knockout yeast; score 100 = 6 SD above DMSO. activity score, % at 12 µM. 300,000 tested, 0.02% active. AID 1875;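 active = lowest replicate activity score at least 50, where 100 means six control SD above control mean; inconclusive = lowest score under 50 but half or more replicates reach 50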;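 also: yeast exposed to compound for 9 h at 30 °C; higher score means more reporter readthrough which indicates perturbed polyadenylation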
Arr AP2 block = blocks beta-arrestin peptide binding to AP2 adaptin. FITC-arrestin peptide / GST-AP2 beads, flow cytometry; AP2 beta2 appendage carries R879A mutation. inhibition, % at 10 µM. 340,000 tested, 0.31% active. AID 504490;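 active = inhibition above a set limit, near 3 SD of compounds lacking own fluorescence, cut at about 54% in these data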;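 also: plate controls were DMSO wells for no effect and 5 µM unlabelled arrestin peptide for full effect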
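system = GST-tagged AP2 beta2-adaptin appendage (R879A) on 4 µm glutathione beads | reagent = FITC-labelled arrestin peptide probe, 50 nM final | schedule = compound with beads 12 min RT, then probe 1 h RT | signal = HyperCyt-sampled flow cytometry, FL1 channel, ex 488/em 535 nm | read-out = percent response from loss of bead-bound FITC fluorescence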
An asterisk follows results filed as active; u = inconclusive; x = no result given. Compounds with a hit are over-represented: about 4.6% of the library has one in this group of screens.

SMILES | NALP1 yeast inh | Pemphigus Ab inh | NLRP3 yeast inh | ALR inh | PolyA inh | Arr AP2 block
CCC(C)(C)n1nnnc1C(c1ccc(N(C)C)cc1)N1CCN(C2CCCCC2)CC1 (stereo not given) | -0.9 | 114.9 | x | x | x | 26.0
OCCN1CCN(c2ncnc3sc4c(c23)CCCC4)CC1 | -32.7 | 87.6 | 16.9 | -15.5 | 3.4 | 18.2
Cc1ccc(S(=O)(=O)N2CCN=C2SCc2cccnc2)cc1 | 14.3 | 93.5 | 33.3 | 98.4* | 7.8 | 1.3
CC(C)C(NC(=O)c1ccc(C(C)(C)C)cc1)C(=O)N1CCC(C(N)=O)CC1 (stereo not given) | x | 105.0 | 9.5 | -13.2 | x | 6.1
Nc1ccc2nc(NC(=O)C3CCCCC3)sc2c1 | 0.1 | x | 29.4 | 98.8* | -9.9 | -23.4
Cc1ccc(C(=O)N/C(=C\c2cn(C)c3ccccc23)C(=O)NCCN2CCOCC2)cc1 | 7.3 | 103.4 | -3.6 | 18.7 | 1.6 | 52.7
O=C(O)c1ccc(CSCc2ccco2)cc1 | 3.7 | 97.9 | 16.5 | 97.4* | 2.1 | -3.6
COc1cccc(/C=C/C(=O)OCC(=O)Nc2nnc(-c3ccccc3)o2)c1 | x | 105.5 | 12.0 | 0.1 | -8.7 | 1.0
O=C1CSc2cc(Cl)ccc2N1 | x | 87.2 | x | x | x | -25.2
Cc1noc(C(=O)N2CCN(c3ccc(F)cc3)CC2)c1Cl | 16.2 | 101.4 | -7.0 | 38.1 | -4.9 | 9.1
Cc1cc(NS(=O)(=O)c2ccc(NC(=O)CSc3nc4ncc(Br)cc4[nH]3)cc2)nc(C)n1 | 4.8 | 101.7 | -7.7 | 98.8* | -14.6 | -9.9
CC(=O)N1CCN=C1SCc1cccc(F)c1 | 27.4 | 104.8 | 3.5 | 97.0* | -2.3 | 3.4
NC(=O)C1(N2CCCCC2)CCN(C(=O)c2cc(COc3c(F)cccc3F)on2)CC1 | x | 100.9 | x | x | x | x
c1ccc2sc(Nc3nc4cc5c(cc4s3)OCO5)nc2c1 | -3.4 | 100.9 | 24.5 | x | -16.8 | -4.4
CCc1ccc(S(=O)(=O)NCc2cn3ccccc3n2)s1 | 37.9* | 101.1 | -3.2 | -7.9 | 3.9 | 13.8
COc1ccccc1N1CCN(C/C=C/c2ccc(N(C)C)cc2)CC1 | 27.3 | x | 18.8 | 98.6* | 7.2 | x
CC1CCC(NC(=O)CSc2nnc(-c3cccnc3)o2)CC1 (stereo not given) | x | 128.2 | 18.8 | -0.6 | x | -1.0
COc1ccc(Br)c(C(=O)NCC2CCCCC2)c1 | 20.0 | 120.4 | -1.3 | -2.0 | 19.7 | -11.4
Cn1c(O)c(N=NC(=O)CNC(=O)/C=C/c2ccccc2)c2ccccc21 | 36.6* | 97.3 | -3.0 | 1.8 | 12.5 | -9.2
COc1ccc(CCNCc2ccc(OCC(=O)N3CCCCC3)c(OC)c2)cc1OC | 34.3* | 91.9 | -3.5 | -3.9 | -3.2 | -6.4
CCn1c(SCc2ccc(C(=O)Nc3nccs3)cc2)nnc1-c1ccc(NC(C)=O)cc1 | 10.7 | 100.3 | -3.4 | 98.8* | 3.3 | 6.5
CCOc1ccc(Nc2ccnc3cc(Cl)ccc23)cc1 | x | 92.1 | 35.3 | -2.6 | -12.6 | -0.8
CC1CCCN(CCOCCOc2ccc(Cl)cc2Br)C1 (stereo not given) | 41.7* | 114.0 | 34.4 | 3.0 | -43.1 | -2.2
COc1cc(CNn2c(C)n[nH]c2=S)cc(Cl)c1OCC(=O)NC(C)(C)C | 8.9 | 116.4 | -5.4 | 50.2 | -18.4 | 11.7
CCOC(=O)C1CCN(S(=O)(=O)CCNC(=O)c2ccc(F)cc2)CC1 | x | 103.7 | 14.9 | x | 12.1 | -11.5
SMILES | NALP1 yeast inh | Pemphigus Ab inh | NLRP3 yeast inh | ALR inh | PolyA inh | Arr AP2 block
C/C(=N\N=C(N)N)c1ccc(Cl)cc1Cl | -22.4 | 100.6 | -4.3 | -7.8 | 13.6 | 1.3
Cn1c(-c2ccccc2)cnc1SCC(=O)N1CCCCC1 | -76.8 | 120.0 | 8.0 | 99.9* | 4.5 | 28.1
CCC(NC(=O)NCc1ccccc1)(C(F)(F)F)C(F)(F)F | 28.8 | x | 10.8 | -0.2 | -8.4 | 4.9
CN(Cc1ccco1)C(=O)c1ccc(CNS(=O)(=O)c2ccc3c(c2)C(C)(C)C(=O)N3C)cc1 | 5.1 | 102.1 | 6.9 | -2.4 | 1.7 | 7.1
Cc1ccc(CN2CCN(/N=C/c3ccc(O)c(O)c3)CC2)cc1 | 16.9 | 116.3 | 16.9 | 78.6* | 9.2 | 1.5
O=C(CSC1=NC2(CCCCC2)N=C1c1ccccc1)Nc1ccc2c(c1)OCCO2 | 18.6 | 116.4 | 25.7 | 98.2* | -1.1 | 4.0
O=c1oc(-c2cccnc2)nc2ccccc12 | 15.8 | 77.3* | -0.3 | x | -7.2 | 1.4
Cc1ccc(C)c(OCCC(=O)N2CCN(S(=O)(=O)c3ccc([N+](=O)[O-])cc3)CC2)c1 | x | x | 6.6 | -12.7 | x | -9.2
Cc1cc(O)c2c(c1O)C(=O)[C@]13C(=C2O)C(=O)[C@@H]2[C@@H](O)[C@H]1[C@@H]1[C@H](O)[C@H]3C(=O)C3=C(O)c4c(O)cc(C)c(O)c4C(=O)[C@]312 | x | -15.3* | 39.0 | x | x | 15.8
CCOC(=O)CN1CCC(c2cc(-c3ccc(Cl)cc3)n[nH]2)CC1 | 15.0 | 111.3 | 4.7 | -2.7 | -3.0 | 21.4
CCc1nnc(NS(=O)(=O)c2ccc(NC(=S)NC(=O)c3ccccc3)cc2)s1 | -47.9 | 82.9 | 10.3 | 95.7* | -2.3 | 33.7
O=C(Nc1ccon1)c1sc2cc(F)ccc2c1Cl | 1.7 | 112.4 | -7.8 | -7.0 | x | 1.4
COc1ccc(-n2ncc3c(N4CCC(C)CC4)ncnc32)cc1 | 18.3 | 98.2 | 14.3 | -2.1 | -6.7 | 6.4
CCOCCCNC(=O)Cn1cc2c(n1)CCCC2 | 11.5 | 110.3 | -4.3 | -16.0 | -3.8 | 3.0
O=C1NC(=O)/C(=C/c2cc3c(cc2Br)OCO3)S1 | -7.3 | 89.6 | x | 96.5* | 9.8 | 25.9
CC1(C)CC(=O)C(C(O)c2ccccc2)C(C)(C)N1 (stereo not given) | 0.0 | 72.3* | 16.8 | -4.6 | 1.6 | 0.4
Cc1ccccc1N1C(=O)c2sc3nc4c(c(=O)n3c2C1=O)CCC4 | -10.5 | 98.3 | 10.2 | 34.0 | -0.3 | 17.6
O=C(CSC1=NC2(CCCCCC2)N=C1c1ccccc1)Nc1ccc2c(c1)OCCO2 | 33.5 | 109.8 | 12.2 | 98.1* | -15.0 | 0.3
CCOc1ccc(OCC(=O)Nc2cc(Cl)ccc2-n2cncn2)cc1 | x | 100.3 | x | x | x | x
CC(C)C1Cc2c(sc3c2c(=O)n(-c2ccccc2)c2n[nH]c(=S)n32)CO1 (stereo not given) | x | 99.0 | -5.0 | 93.7* | -0.5 | -53.1
C=CCOc1ccc(CN(C)C(=O)CNC(=O)c2ccc(-c3ccccc3)cc2)cc1 | 15.0 | 96.0 | 20.4 | 7.9 | -22.2 | 23.6
COc1ccc(Cl)cc1C(=O)Nc1ccc(NC(C)=O)cc1 | 29.6 | 97.7 | 8.2 | -2.8 | 11.8 | -8.7
Cc1ccc(C(=O)O)cc1S(=O)(=O)Nc1ccccc1C(=O)NC1CC1 | x | 103.7 | 23.3 | x | x | -2.8
CSc1ncccc1C(=O)Nc1cccc(S(=O)(=O)N2CCCCC2)c1 | x | x | 10.2 | -1.2 | x | -4.7
COCCCn1c(SCC(=O)NCc2ccco2)nc2sc3c(c2c1=O)CCC3 | 9.4 | 100.8 | 10.5 | 93.7* | 4.2 | 0.2
N/C(=N\N=C\c1ccc(O)cc1)c1nonc1N | 12.7 | 80.1 | 4.5 | 98.9* | -3.6 | -14.9
